Residues, ends and D or L forms follow the SMILES beside them. *: point of attachment. NHPhenethyl = c1ccc(CCN*)cc1; Boc = CC(C)(C)OC(=O)*
Columns and labels:
[1] = biological target: T1, Cholecystokinin receptor type A (Cavia porcellus, UniProt Q63931); experiment: Displacement of [125I]BH-CCK-8S from […] expressed in guinea pig pancreatic cells; format: cell-based
T1 sequence (Q63931 whole entry): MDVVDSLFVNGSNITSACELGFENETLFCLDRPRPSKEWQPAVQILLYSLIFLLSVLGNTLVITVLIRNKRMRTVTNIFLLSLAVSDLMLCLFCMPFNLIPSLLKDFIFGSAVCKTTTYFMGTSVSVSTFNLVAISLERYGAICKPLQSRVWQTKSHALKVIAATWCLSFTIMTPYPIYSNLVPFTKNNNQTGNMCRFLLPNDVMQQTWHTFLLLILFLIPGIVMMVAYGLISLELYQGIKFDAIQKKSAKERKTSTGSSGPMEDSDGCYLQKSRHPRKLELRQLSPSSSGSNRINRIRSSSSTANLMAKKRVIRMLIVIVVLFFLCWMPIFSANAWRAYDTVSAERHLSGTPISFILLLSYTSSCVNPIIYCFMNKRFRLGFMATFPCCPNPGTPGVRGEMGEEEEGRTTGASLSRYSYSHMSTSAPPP
In short: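 Radioligand competition binding on guinea pig pancreas cell homogenates, using 20 pM [125I]BH-CCK-8S as the tracer. Affinity is reported as pKi. Results come from at least three separate experiments.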

[2] = biological target: T2, Gastrin/cholecystokinin type B receptor (Rattus norvegicus) (UniProt P30553); conditions: Stomach
T2 sequence (whole entry): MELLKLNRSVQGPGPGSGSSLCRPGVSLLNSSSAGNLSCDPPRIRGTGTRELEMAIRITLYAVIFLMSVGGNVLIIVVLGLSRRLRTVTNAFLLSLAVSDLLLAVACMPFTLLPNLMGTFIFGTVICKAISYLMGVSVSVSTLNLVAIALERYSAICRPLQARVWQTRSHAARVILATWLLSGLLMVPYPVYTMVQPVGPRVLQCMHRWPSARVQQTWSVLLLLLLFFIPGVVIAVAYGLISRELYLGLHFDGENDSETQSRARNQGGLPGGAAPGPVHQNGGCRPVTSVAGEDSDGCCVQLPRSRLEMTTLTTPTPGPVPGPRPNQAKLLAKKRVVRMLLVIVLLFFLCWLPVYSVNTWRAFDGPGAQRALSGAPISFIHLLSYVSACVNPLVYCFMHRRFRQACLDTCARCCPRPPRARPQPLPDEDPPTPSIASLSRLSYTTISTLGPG

SMILES	Ki [1] [nM]	pKb [2]
CN1C(=O)[C@H](NC(=O)Nc2cccc(-c3nnn[nH]3)c2)N=C(c2ccccc2)c2ccccc21	316	8.4
O=C(O)c1cc(NC(=O)[C@H](Cc2ccccc2)NC(=O)c2cc3cc[nH]c3cc2C(=O)NCC23CC4CC(CC(C4)C2)C3)cc(C(=O)O)c1		9.3
O=C(O)c1cccc(NC(=O)c2nc(C3CCCCC3)[nH]c2COC23CC4CC(CC(C4)C2)C3)c1		9.1
Cn1ccc2cc(C(=O)N[C@@H](Cc3ccccc3)C(=O)Nc3cc(C(=O)O)cc(C(=O)O)c3)c(C(=O)NCC34CC5CC(CC(C5)C3)C4)cc21	3980	9.8
C[C@](Cc1c[nH]c2ccccc12)(NC(=O)OC1[C@H]2C[C@@H]3C[C@@H](C[C@H]1C3)C2)C(=O)NC[C@H](NC(=O)CCC(=O)O)c1ccccc1 (stereo partly specified) [CI-988]	631	
C[C@@H](NC(=O)C[C@@H]1CCCN1C(=O)C1C2c3ccccc3C(c3ccccc32)C1C(=O)NCC12CC3CC(CC(C3)C1)C2)C(=O)O (stereo partly specified)	25100	7.3
O=C1NN(C(=O)Nc2ccc(Br)cc2)[C@H](c2ccccc2)[C@H]1c1ccccc1	20000	5.9
COc1ccc(CCNC(=O)[C@H](CC(=O)O)NC(=O)[C@H](Cc2ccc3ccccc3c2)NC(=O)[C@H](Cc2c[nH]c3ccccc23)NC(=O)OC(C)(C)C)cc1	63.1	5.4
Cc1cccc(NC(=O)N[C@@H]2N=C(c3ccccc3)c3ccccc3N(C)C2=O)c1 [L-365260]	316	7.6
O=C(O)c1cccc(NC(=O)c2nc(-c3ccccc3)[nH]c2CC23CC4CC(CC(C4)C2)C3)c1	1260	6.6
O=C(O)c1cc(NC(=O)[C@H](Cc2ccccc2)NC(=O)c2cc3sccc3cc2C(=O)NCC23CC4CC(CC(C4)C2)C3)cc(C(=O)O)c1	794	9.4
O=C(O)c1cc(NC(=O)[C@H](Cc2ccccc2)NC(=O)c2cc3ccccc3cc2C(=O)NCC23CC4CC(CC(C4)C2)C3)cc(C(=O)O)c1		8.2
O=C(O)c1cc(NC(=O)[C@H](Cc2ccccc2)NC(=O)C2C3c4ccccc4C(c4ccccc43)C2C(=O)NCC23CC4CC(CC(C4)C2)C3)cc(C(=O)O)c1 (stereo partly specified)		8.3
O=C(O)c1cc(NC(=O)[C@H](Cc2ccc(I)cc2)NC(=O)c2cc3cc[nH]c3cc2C(=O)NCC23CC4CC(CC(C4)C2)C3)cc(C(=O)O)c1	2000	9.1
Nc1cccc2cc(C(=O)N[C@@H](Cc3ccccc3)C(=O)Nc3cc(C(=O)O)cc(C(=O)O)c3)c(C(=O)NCC34CC5CC(CC(C5)C3)C4)cc12	2510	9
CC(C)C[C@H](NC(=O)[C@H](Cc1c[nH]c2ccccc12)NC(=O)OC(C)(C)C)C(=O)N[C@@H](CC(=O)O)C(=O)NCCc1ccccc1 (Boc-Trp-Leu-Asp-NHPhenethyl)	7940	6.9
CNc1cccc(NC(=O)N[C@@H]2N=C(c3ccccn3)c3ccccc3N(CC(=O)C(C)(C)C)C2=O)c1 [NETAZEPIDE]	398	9.9
O=C(O)c1cc(NC(=O)[C@H](Cc2ccccc2)NC(=O)c2cc3cc[nH]c3cc2C(=O)NC2CCCCCC2)cc(C(=O)O)c1	3160	9.3
O=C(O)C1C2c3ccccc3C(c3ccccc32)C1C(=O)NCC12CC3CC(CC(C3)C1)C2 (stereo unspecified)		5.6
CC(=O)N1[C@H](CC23CC4CC(CC(C4)C2)C3)C(=O)N(Cc2ccccc2)c2ccccc2C(=O)C[C@H]1C(=O)NCC(=O)O	7940	6.8
Nc1cccc2cc(C(=O)NCC34CC5CC(CC(C5)C3)C4)c(C(=O)N[C@@H](Cc3ccccc3)C(=O)Nc3cc(C(=O)O)cc(C(=O)O)c3)cc12	2510	8.2
